{"source": "ChEMBL document CHEMBL5715941", "about": "“AZD1152, a selective inhibitor of Aurora B kinase, inhibits human tumor xenograft growth by inducing apoptosis” (Clin Cancer Res, 2007)", "key": {"[1]": {"tested_on": "SW-620", "assay": "Antitumor activity against human SW620 cells xenografted in Swiss nude mouse assessed as reduction in proportion of PhH3-positive cells within the G2-M phase at 70 mg/kg/day, sc measured over 48 hrs by flow cytometry analysis", "format": "functional, organism-based", "procedure,_shortened": "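Male nude mice with palpable s.c. SW620 tumors (n = 4/group) received AZD1152 (0.5-150 mg/kg/d) or vehicle by constant 48-h s.c. mini-pump infusion. Tumors were then excised, fixed and disaggregated. Flow cytometry with propidium iodide gave DNA content (2N, 4N, >4N), and rabbit anti-PhH3 with fluorescein anti-rabbit IgG gave PhH3-positive cells (%).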"}, "[2]": {"tested_on": "SW-620", "assay": "Antitumor activity against human SW620 cells xenografted in Swiss nude mouse assessed as reduction in PhH3 at Ser10 residue at 70 mg/kg/day, sc over 48 hrs by immunohistochemistry analysis", "format": "functional, organism-based", "procedure,_shortened": "(§1)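 Male nude mice bearing SW620 tumors (n = 4/group) had 48-h s.c. mini-pump infusion of AZD1152 (70 mg/kg/d) or vehicle. Excised tumor sections were stained with H&E, or immunostained for PhH3 Ser10 with rabbit polyclonal antibody, HRP-polymer detection and hematoxylin counterstain.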"}, "[3]": {"tested_on": "SW-620", "assay": "Antitumor activity against human SW620 cells xenografted in immunodeficient Swiss athymic mouse assessed as inhibition of tumor volume at 10 mg/kg/day, sc for 48 hrs on days 7 to 9 and measured on day 23 relative to control", "format": "functional", "conditions": "SW-620, 408 h, time 17 day", "procedure,_shortened": "(§2)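 Male Swiss athymic nude mice, 8-12 wk; tumor cells (1×10^6-1×10^7, 50:50 Matrigel) implanted s.c. on flank. Randomized (n = 8-11) at 0.2-0.5 cm3. AZD1152 in Tris buffer pH 9, or vehicle (0.3 mol/L Tris), by 48-h s.c. osmotic mini-pump infusion (two 24-h pumps in sequence). Caliper volumes up to 3×/week; growth inhibition from change in control vs treated volume; one-tailed t test.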"}, "[4]": {"tested_on": "SW-620", "assay": "Antitumor activity against human SW620 cells xenografted in immunodeficient Swiss athymic mouse assessed as maximum inhibition of tumor volume at 10 mg/kg/day, sc for 48 hrs on days 7 to 9 and measured on day 10 relative to control", "format": "functional", "conditions": "SW-620, 96 h, time 4 day", "procedure,_shortened": "as §2"}, "[5]": {"tested_on": "SW-620", "assay": "Antitumor activity against human SW620 cells xenografted in nude athymic rat assessed as normal appearance in bone marrow at 25 mg/kg/day, iv for 4 consecutive days and measured on 9 day by H&E staining based immunohistochemistry analysis", "format": "functional, organism-based", "procedure,_shortened": "(§3)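 Nude rats bearing SW620 tumors were dosed i.v. with AZD1152 at 25 mg/kg/d or with vehicle on days 1-4. Subgroups (n = 3) were killed at set days. Tumor and bone marrow sections were H&E-stained and examined histologically.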"}, "[6]": {"tested_on": "SW-620", "assay": "Antitumor activity against human SW620 cells xenografted in immunodeficient Swiss athymic mouse assessed as maximum inhibition of tumor volume at 25 mg/kg/day, ip for 4 days on days 6 to 9 and measured on day 13 relative to control", "format": "functional", "conditions": "SW-620, 192 h, time 8 day", "procedure,_shortened": "(§4)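 Male Swiss nude mice bearing s.c. flank SW620 xenografts (cells in Matrigel), randomized (n = 8-11) at 0.2-0.3 cm3. AZD1152 in Tris buffer pH 9, or vehicle, given as a once-daily i.v. or i.p. bolus. Caliper volumes up to 3×/week; inhibition from change in control vs treated volume; one-tailed t test.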"}, "[7]": {"tested_on": "SW-620", "assay": "Antitumor activity against human SW620 cells xenografted in immunodeficient Swiss athymic mouse assessed as maximum inhibition of tumor volume at 150 mg/kg/day, sc for 48 hrs on days 7 to 9 and measured on day 23 relative to control", "format": "functional", "conditions": "SW-620, 408 h, time 17 day", "procedure,_shortened": "as §2"}, "[8]": {"tested_on": "SW-620", "assay": "Antitumor activity against human SW620 cells xenografted in nude athymic rat assessed as tumor growth inhibition at 25 mg/kg/day, iv for 4 consecutive days and measured at 8 day relative to control", "format": "functional", "conditions": "SW-620, 192 h", "procedure,_shortened": "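Male nude rats with established SW620 xenografts, randomized at 0.5-1 cm3, received vehicle or AZD1152 (25 mg/kg, in Tris pH 9) as a once-daily i.v. bolus for 4 consecutive days. Tumor volume was measured by caliper (n = 10); growth inhibition relative to vehicle.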"}, "[9]": {"tested_on": "HCT-116", "assay": "Antitumor activity against human HCT-116 cells xenografted in immunodeficient Swiss athymic mouse assessed as maximum inhibition of tumor volume at 150 mg/kg/day, sc for 48 hrs on days 11 to 13 and measured on day 18 relative to control", "format": "functional", "conditions": "HCT-116, 192 h, time 8 day", "procedure,_shortened": "as §2"}, "[10]": {"tested_on": "SW-620", "assay": "Antitumor activity against human SW620 cells xenografted in nude athymic rat assessed as atrophy in bone marrow at 25 mg/kg/day, iv for 4 consecutive days and measured on 5 day by H&E staining based immunohistochemistry analysis", "format": "functional, organism-based", "procedure,_shortened": "as §3"}, "[11]": {"tested_on": "A549", "assay": "Antitumor activity against human A549 cells xenografted in immunodeficient Swiss athymic mouse assessed as maximum inhibition of tumor volume at 150 mg/kg/day, sc for 48 hrs on days 13 to 15 and measured on day 26 relative to control", "format": "functional", "conditions": "A549, 336 h, time 14 day", "procedure,_shortened": "as §2"}, "[12]": {"tested_on": "SW-620", "assay": "Antitumor activity against human SW620 cells xenografted in Swiss nude mouse assessed as increase in large multinucleated cells at 70 mg/kg/day, sc over 48 hrs by H&E staining method", "format": "functional, organism-based", "procedure,_shortened": "as §1"}, "[13]": {"tested_on": "SW-620", "assay": "Antitumor activity against human SW620 cells xenografted in nude athymic rat assessed as myelosuppression at 25 mg/kg/day, iv for 4 consecutive days by flow cytometric analysis", "format": "functional, organism-based", "conditions": "time 4.0 day"}, "[14]": {"tested_on": "HCT-116", "assay": "Antitumor activity against human HCT-116 cells xenografted in immunodeficient Swiss athymic mouse assessed as inhibition of tumor volume at 150 mg/kg/day, sc for 48 hrs on days 11 to 13 and measured on day 25 relative to control", "format": "functional", "conditions": "HCT-116, 360 h, time 15 day", "procedure,_shortened": "as §2"}, "[15]": {"tested_on": "SW-620", "assay": "Antitumor activity against human SW620 cells xenografted in immunodeficient Swiss athymic mouse assessed as inhibition of tumor volume at 25 mg/kg/day, ip for 4 days on days 6 to 9 and measured on day 24 relative to control", "format": "functional", "conditions": "SW-620, 456 h, time 19 day", "procedure,_shortened": "as §4"}, "[16]": {"tested_on": "SW-620", "assay": "Antitumor activity against human SW620 cells xenografted in immunodeficient Swiss athymic mouse assessed as inhibition of tumor volume at 150 mg/kg/day, sc for 48 hrs on days 7 to 9 and measured on day 23 relative to control", "format": "functional", "conditions": "SW-620, 408 h, time 17 day", "procedure,_shortened": "as §2"}, "[17]": {"tested_on": "A549", "assay": "Antitumor activity against human A549 cells xenografted in immunodeficient Swiss athymic mouse assessed as maximum inhibition of tumor volume at 25 mg/kg/day, sc for 48 hrs on days 13 to 15 and measured on day 15 relative to control", "format": "functional", "conditions": "A549, 72 h, time 3 day", "procedure,_shortened": "as §2"}, "[18]": {"tested_on": "HL-60", "assay": "Antitumor activity against human HL-60 cells xenografted in immunodeficient Swiss athymic mouse assessed as maximum inhibition of tumor volume at 150 mg/kg/day, sc for 48 hrs on days 16 to 18 and measured on day 18 relative to control", "format": "functional", "conditions": "HL-60, 72 h, time 3 day", "procedure,_shortened": "as §2"}, "[19]": {"tested_on": "SW-620", "assay": "Antitumor activity against human SW620 cells xenografted in nude athymic rat assessed as reduction in total cellular content at 25 mg/kg/day, iv for 4 consecutive days and measured on 5 day by H&E staining based immunohistochemistry analysis", "format": "functional, organism-based", "procedure,_shortened": "as §3"}, "[20]": {"tested_on": "SW-620", "assay": "Antitumor activity against human SW620 cells xenografted in immunodeficient Swiss athymic mouse assessed as inhibition of tumor volume at 25 mg/kg/day, sc for 48 hrs on days 7 to 9 and measured on day 23 relative to control", "format": "functional", "conditions": "SW-620, 408 h, time 17 day", "procedure,_shortened": "as §2"}}, "note": "Calls of active or inactive are those of the source. The calls are words filed in the database; no cut-off is given here."}
{"smiles": "CCN(CCCOc1ccc2c(Nc3cc(CC(=O)Nc4cccc(F)c4)[nH]n3)ncnc2c1)CCOP(=O)(O)O", "note": "[BARASERTIB]", "values": [{"measurement": "Activity", "setting": "[1]", "result": "Active"}, {"measurement": "Activity", "setting": "[2]", "result": "Active"}, {"measurement": "inhibition in vivo at 10 mg/kg/day", "setting": "[3]", "result": 28, "unit": "%"}, {"measurement": "inhibition in vivo at 10 mg/kg/day", "setting": "[4]", "result": 55, "unit": "%"}, {"measurement": "Activity", "setting": "[5]", "result": "inactive"}, {"measurement": "inhibition in vivo at 25 mg/kg/day", "setting": "[6]", "result": 65, "unit": "%"}, {"measurement": "inhibition in vivo at 150 mg/kg/day", "setting": "[7]", "result": 87, "unit": "%"}, {"measurement": "inhibition in vivo at 25 mg/kg/day", "setting": "[8]", "result": 93, "unit": "%"}, {"measurement": "inhibition in vivo at 150 mg/kg/day", "setting": "[9]", "result": 93, "unit": "%"}, {"measurement": "Activity", "setting": "[10]", "result": "Active"}, {"measurement": "inhibition in vivo at 150 mg/kg/day", "setting": "[11]", "result": 79, "unit": "%"}, {"measurement": "Activity", "setting": "[12]", "result": "Active"}, {"measurement": "Activity", "setting": "[13]", "result": "Active"}, {"measurement": "inhibition in vivo at 150 mg/kg/day", "setting": "[14]", "result": 74, "unit": "%"}, {"measurement": "inhibition in vivo at 25 mg/kg/day", "setting": "[15]", "result": 54, "unit": "%"}, {"measurement": "inhibition in vivo at 150 mg/kg/day", "setting": "[16]", "result": 87, "unit": "%"}, {"measurement": "inhibition in vivo at 25 mg/kg/day", "setting": "[17]", "result": 74, "unit": "%"}, {"measurement": "inhibition in vivo at 150 mg/kg/day", "setting": "[18]", "result": "> 100", "unit": "%"}, {"measurement": "Activity", "setting": "[19]", "result": "Active"}, {"measurement": "inhibition in vivo at 25 mg/kg/day", "setting": "[20]", "result": 49, "unit": "%"}]}
